Biological target: RAF proto-oncogene serine/threonine-protein kinase (Homo sapiens, UniProt P04049)
Assay: Inhibition of human cRAF using [gamma-33P-ATP] as a substrate by scintillation counting
In short: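 Recombinant human c-RAF (5–10 mU) in 25 mM Tris pH 7.5 with 0.02 mM EGTA, 10 mM Mg acetate and 0.66 mg/mL myelin basic protein as phosphoacceptor; started by adding MgATP mix containing [γ-33P]ATP (approx. 500 cpm/pmol). Incubated 40 min at room temperature, stopped with 3% phosphoric acid, spotted on P30 filtermat, washed, dried and counted by scintillation.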

RAF proto-oncogene serine/threonine-protein kinase, sequence (P04049 whole entry): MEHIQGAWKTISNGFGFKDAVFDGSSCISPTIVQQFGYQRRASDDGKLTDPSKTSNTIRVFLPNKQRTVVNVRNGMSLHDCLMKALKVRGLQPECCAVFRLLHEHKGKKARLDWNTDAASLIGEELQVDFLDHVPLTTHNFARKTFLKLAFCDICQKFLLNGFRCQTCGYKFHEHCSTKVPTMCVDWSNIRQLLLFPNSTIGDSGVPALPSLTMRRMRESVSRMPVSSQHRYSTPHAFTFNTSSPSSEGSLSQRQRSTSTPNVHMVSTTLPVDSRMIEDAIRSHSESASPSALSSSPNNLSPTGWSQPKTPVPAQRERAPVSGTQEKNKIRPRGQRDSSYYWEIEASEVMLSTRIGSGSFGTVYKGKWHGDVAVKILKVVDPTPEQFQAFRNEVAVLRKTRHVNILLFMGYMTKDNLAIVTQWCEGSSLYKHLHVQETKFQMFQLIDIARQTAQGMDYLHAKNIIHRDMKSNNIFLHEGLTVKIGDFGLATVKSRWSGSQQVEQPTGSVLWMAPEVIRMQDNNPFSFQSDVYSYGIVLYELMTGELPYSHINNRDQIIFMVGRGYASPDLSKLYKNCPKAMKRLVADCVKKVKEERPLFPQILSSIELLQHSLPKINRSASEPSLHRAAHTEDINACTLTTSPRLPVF

| Compound | IC50 [nM] |
| --- | --- |
| CNC(=O)c1cc2ccc(CCNC(=O)Nc3cc(C)c(Cl)cc3OC)cc2cn1 | 190 |
| CNC(=O)c1cc2ccc(CCNC(=O)Nc3cccc(C(F)(F)F)c3)cc2cn1 | 360 |
| CNC(=O)c1cc2ccc(CCNC(=O)Nc3cccc(OC(F)(F)F)c3)cc2cn1 | 260 |
| CNC(=O)c1cc2ccc(CCNC(=O)Nc3cccc(S(=O)(=O)C(F)(F)F)c3)cc2cn1 | 200 |
| CNC(=O)c1cc2ccc(CCNC(=O)Nc3ccc(C(F)(F)F)cc3)cc2cn1 | 370 |
| CNC(=O)c1cc2ccc(CCNC(=O)Nc3ccc(C)c(C(F)(F)F)c3)cc2cn1 | 200 |
| CNC(=O)c1cc2ccc(CCNC(=O)Nc3ccc(Cl)c(C(F)(F)F)c3)cc2cn1 | 160 |
| CNC(=O)c1cc2ccc(CCNC(=O)Nc3ccc(F)c(C(F)(F)F)c3)cc2cn1 | 240 |
| CNC(=O)c1cc2ccc(CCNC(=O)Nc3cc(C(F)(F)F)ccc3F)cc2cn1 | 250 |
| CNC(=O)c1cc2ccc(CCNC(=O)Nc3cc(C(F)(F)F)ccc3OC)cc2cn1 | 120 |
| CNC(=O)c1cc2ccc(CCNC(=O)Nc3cc(C(F)(F)F)ccc3OCCN(C)C)cc2cn1 | 450 |
| CNC(=O)c1cc2ccc(CCNC(=O)Nc3cc(Cl)c(C)cc3OC)cc2cn1 | 110 |
| CNC(=O)c1cc2ccc(CCNC(=O)Nc3cc(C(F)(F)F)c(Cl)cc3OC)cc2cn1 | 80 |
| CNC(=O)c1cc2ccc(CCNC(=O)Nc3cc(C(F)(F)F)c(Cl)cc3OCCN(C)C)cc2cn1 | 340 |
| CNC(=O)c1nc2ccc(CCNC(=O)Nc3cc(C(F)(F)F)ccc3OC)cc2[nH]1 | 340 |
| COC(=O)Nc1nc2ccc(CCNC(=O)Nc3cc(C(F)(F)F)ccc3OC)cc2[nH]1 | 810 |
| COc1ccc(C(F)(F)F)cc1NC(=O)NCCc1ccc2nc(NC(C)=O)[nH]c2c1 | 170 |

| Compound | IC50 [nM] |
| --- | --- |
| CNC(=O)c1nc2ccc(CCNC(=O)Nc3ccc(Cl)c(C(F)(F)F)c3)cc2[nH]1 | 280 |
| COC(=O)Nc1nc2ccc(CCNC(=O)Nc3ccc(Cl)c(C(F)(F)F)c3)cc2[nH]1 | 660 |
| CC(=O)Nc1nc2ccc(CCNC(=O)Nc3ccc(Cl)c(C(F)(F)F)c3)cc2[nH]1 | 140 |
| CC(=O)Nc1nc2ccc(CCNC(=O)Nc3cccc(C(F)(F)F)c3)cc2[nH]1 | 480 |
| CC(=O)Nc1nc2ccc(CCNC(=O)Nc3ccc(Cl)c(Cl)c3)cc2[nH]1 | 480 |
| CC(=O)Nc1nc2ccc(CCNC(=O)Nc3ccc(C)c(Cl)c3)cc2[nH]1 | 530 |
| COc1cc(C)c(Cl)cc1NC(=O)NCCc1ccc2nc(NC(C)=O)[nH]c2c1 | 190 |
| COc1cc(Cl)c(C)cc1NC(=O)NCCc1ccc2nc(NC(C)=O)[nH]c2c1 | 320 |
| CNCCOc1ccc(C)cc1NC(=O)NCCc1ccc2nc(NC(C)=O)[nH]c2c1 | 580 |
| CNCCOc1cc(Cl)c(C)cc1NC(=O)NCCc1ccc2nc(NC(C)=O)[nH]c2c1 | 490 |
| CNCCOc1ccc(C(F)(F)F)cc1NC(=O)NCCc1ccc2nc(NC(C)=O)[nH]c2c1 | 210 |
| CNCCOc1cc(Cl)c(C(F)(F)F)cc1NC(=O)NCCc1ccc2nc(NC(C)=O)[nH]c2c1 | 230 |
| CC(=O)Nc1nc2ccc(CCNC(=O)Nc3cc(C)c(Cl)cc3OCCN)cc2[nH]1 | 550 |
| CC(=O)Nc1nc2ccc(CCNC(=O)Nc3cc(C(F)(F)F)ccc3OCCN)cc2[nH]1 | 250 |
| CC(=O)Nc1nc2ccc(CCNC(=O)Nc3cc(C(F)(F)F)c(Cl)cc3OCCN)cc2[nH]1 | 180 |
| CC(=O)Nc1nc2ccc(CCNC(=O)Nc3cc(C(F)(F)F)ccc3OCC3CCCN3)cc2[nH]1 (stereo not drawn) | 230 |

Source: ChEMBL document CHEMBL1759847, “Design and synthesis of isoquinolines and benzimidazoles as RAF kinase inhibitors” (Bioorg Med Chem Lett, 2011)
